Format in all cases: functional
The test system of test [1] is Mus musculus. In words: Analgesic activity determined by its ability to inhibit phenylbenzoquinone (PBQ, ip) induced abdominal writhing at dose of 3 mg/kg. The conditions noted are these: Abdomen. Summed up: (§1)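 Male CD mice, 18–22 g, groups of 10, fasted overnight. Dosed orally in 1% methylcellulose 60 min before ip phenylbenzoquinone (2 mg/kg, 0.02% aqueous). Writhes (abdominal contractions, lordosis, hindlimb extension) counted over 10 min, starting 5 min after PBQ. Group means and standard errors taken; percent inhibition calculated against vehicle controls.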

Test [2] has as its system Rattus norvegicus. Kind of test: Gastric haemorrhage at the dose of 30 mg/kg expressed as the number of rats with lesions per 6 number of rats. Summed up:
(§2)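 Male Sprague-Dawley rats, 120–200 g, six per group, weight-sorted and fasted overnight. Given orally as a suspension in 0.5% methocal. Killed by CO2 4 h later. Stomachs everted and washed, and mucosal lesions counted visually under 3× magnification. Scored as rats with lesions per total, with lesions per animal.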

Test [3] relates to Mus musculus. Kind of test: Analgesic activity determined by its ability to inhibit phenylbenzoquinone (PBQ, ip) induced abdominal writhing at dose of 10 mg/kg. Particulars: Abdomen. Summed up:
as §1
On the technique in general: Writhing tests count abdominal constrictions after an irritant is injected.

Test [4] deals with Rattus norvegicus. Kind of test: Gastric haemorrhage at the dose of 10 mg/kg expressed as the number of rats with lesions per 6 number of rats (lesions per animal=4.2). A digest of the protocol:
as §2

The subject of test [5] is Rattus norvegicus. Kind of test: Antiinflammatory activity was evaluated by the inhibition of rat carrageenan foot edema (CFE) assay at the dose of 10 mg/kg. A digest of the protocol:
(§3)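 Rats, six per dose. Oral dosing 1 h before carrageenan injection, as a suspension in 0.25% (w/v) agar in water, 3.0 mL per animal. Hindpaw volume read by mercury displacement just after injection and 3 h later. Percent inhibition of mean swelling relative to vehicle controls; unpaired Student's t test.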
For orientation: Carrageenan injected into the paw causes an acute inflammation.

Test [6] relates to Rattus norvegicus. In words: Antiinflammatory activity was evaluated by the inhibition of rat carrageenan foot edema (CFE) assay at the dose of 3 mg/kg. A digest of the protocol: as §3
In test [7] the test system is Mus musculus. Kind of test: Analgesic activity determined by its ability to inhibit phenylbenzoquinone (PBQ, ip) induced abdominal writhing at dose of 30 mg/kg. The conditions noted are these: Abdomen. Summed up: as §1
Test [8] concerns Rattus norvegicus. Kind of test: Antiinflammatory activity was evaluated by the inhibition of rat carrageenan foot edema (CFE) assay at the dose of 1 mg/kg. Summed up: as §3
Test [9] concerns Rattus norvegicus. Kind of test: Gastric haemorrhage at the dose of 10 mg/kg expressed as the number of rats with lesions per 6 number of rats. A digest of the protocol:
as §2

Test [10] concerns Rattus norvegicus. In words: Gastric haemorrhage at the dose of 30 mg/kg expressed as the number of rats with lesions per 6 number of rats (lesions per animal=1.7). Summed up: as §2
Test [11] concerns Rattus norvegicus. In words: Compound was evaluated for the effective dose required for the inhibition of rat carrageenan foot edema (CFE) assay.

This is an account of results in ChEMBL document CHEMBL1123337, “Synthesis and antiinflammatory/analgesic activities of 11H-dibenzo[b, e,][1,4]dioxepinacetic acids” (J Med Chem, 1986).

The term inhibition in vivo denotes the drop in the measured response relative to a control, in per cent. Usually ED50 stands for the dose that gives a 50% effect, or the effect in half of the subjects. A lower ED50 goes with greater potency.

In the case of `CC(C(=O)O)c1ccc2c(c1)Oc1ccccc1CO2` (stereo not drawn), the inhibition in vivo at 3 mg/kg worked out at 38% in [1] and 27% in test [6]. Moreover, the “No. of rats with lesions” value in test [2] is 6; in test [4], 5. Besides, the results for the inhibition in vivo at 10 mg/kg in [3] and in [5] were 70% and 42%, respectively. Moreover, the inhibition in vivo at 30 mg/kg in test [7] came to 91%. The inhibition in vivo at 1 mg/kg in test [8] amounted to 21%.

With `COC(=O)C(C)c1ccc2c(c1)Oc1ccccc1CO2` (stereo not drawn), the inhibition in vivo at 10 mg/kg in test [5] turned out to be 56%. Moreover, the inhibition in vivo at 3 mg/kg in test [6] stood at 32%. For the same compound, the figures for the “No. of rats with lesions” value in test [9] and in test [10] were 0 and 5, respectively. In addition, the inhibition in vivo at 1 mg/kg in test [8] turned out to be 23%.

Regarding `O=C(O)Cc1ccc2c(c1)Oc1cc(Cl)ccc1CO2`, the inhibition in vivo at 10 mg/kg in test [5] was determined as 5%. Also, the inhibition in vivo at 3 mg/kg in [6] turned out to be 19%. In test [7], the inhibition in vivo at 30 mg/kg came to 26%. In addition, the inhibition in vivo at 1 mg/kg in [8] worked out at 11%.

Take `CC(=O)Nc1ccc2c(c1)COc1ccc(CC(=O)O)cc1O2`: the inhibition in vivo at 10 mg/kg in [5] amounted to 23%. The inhibition in vivo at 3 mg/kg in test [6] turned out to be 16%. Moreover, in test [7], the inhibition in vivo at 30 mg/kg was -55%. Moreover, the inhibition in vivo at 1 mg/kg in test [8] is 35%.

`O=C(O)Cc1ccc2c(c1)Oc1ccccc1CO2`: in [5], the inhibition in vivo at 10 mg/kg is 40%. Besides, the inhibition in vivo at 3 mg/kg in [6] is 10%. Further, the inhibition in vivo at 30 mg/kg in [7] is 26%. Besides, the inhibition in vivo at 1 mg/kg in [8] amounted to 24%.

Regarding `CC(CO)c1ccc2c(c1)Oc1ccccc1CO2` (stereo not drawn), the inhibition in vivo at 10 mg/kg in [5] was determined as 45%. The inhibition in vivo at 3 mg/kg in test [6] was 19%. Also, the inhibition in vivo at 1 mg/kg in test [8] amounted to 9%.

With `O=C(O)Cc1ccc2c(c1)COc1ccccc1O2`, the inhibition in vivo at 10 mg/kg in [5] was 16%. The inhibition in vivo at 3 mg/kg in test [6] is 9%. Also, the inhibition in vivo at 30 mg/kg in [7] worked out at 37%. Besides, the inhibition in vivo at 1 mg/kg in test [8] is 12%.

Regarding `O=C(O)Cc1ccc2c(c1)Oc1ccccc1OC2`, in test [5], the inhibition in vivo at 10 mg/kg was 5%. For the same compound, the inhibition in vivo at 3 mg/kg in test [6] came out at 6%.

With `O=C(O)Cc1ccc2c(c1)OCc1ccccc1O2`, in test [5], the inhibition in vivo at 10 mg/kg is 49%. Further, the inhibition in vivo at 3 mg/kg in test [6] amounted to 53%. Further, in test [8], the inhibition in vivo at 1 mg/kg is 28%.

As for `CC(C(=O)O)c1ccc2c(c1)OCc1ccccc1O2` (stereo not drawn), the inhibition in vivo at 10 mg/kg in test [5] amounted to 43%. Also, the inhibition in vivo at 3 mg/kg in test [6] amounted to 45%. Further, the inhibition in vivo at 30 mg/kg in [7] worked out at 70%. In test [8], the inhibition in vivo at 1 mg/kg turned out to be 43%.

Consider `CC(=O)NCCOC(=O)C(C)c1ccc2c(c1)Oc1ccccc1CO2` (stereo not drawn), for which the inhibition in vivo at 10 mg/kg in [5] amounted to 28%. Further, the inhibition in vivo at 3 mg/kg in [6] came out at 15%. Further, the inhibition in vivo at 1 mg/kg in test [8] stood at 7%.

As for `CCC(=O)OC(C)OC(=O)C(C)c1ccc2c(c1)Oc1ccccc1CO2` (stereo not drawn), the inhibition in vivo at 10 mg/kg in test [5] is 12%. In [6], the inhibition in vivo at 3 mg/kg came to 15%. The inhibition in vivo at 1 mg/kg in test [8] came to 6%.

Regarding `O=C(O)Cc1ccc2c(c1)Oc1ccc(Cl)cc1CO2`, in test [5], the inhibition in vivo at 10 mg/kg turned out to be 28%. Besides, the inhibition in vivo at 3 mg/kg in [6] turned out to be 23%. In addition, in test [7], the inhibition in vivo at 30 mg/kg turned out to be 82%. The inhibition in vivo at 1 mg/kg in test [8] was 21%.

In the case of `COc1ccc2c(c1)c(CC(=O)O)c(C)n2C(=O)c1ccc(Cl)cc1` [INDOMETHACIN], the inhibition in vivo at 10 mg/kg in [5] came to 67%. Also, the inhibition in vivo at 3 mg/kg in test [6] was determined as 56%. Further, in test [8], the inhibition in vivo at 1 mg/kg turned out to be 33%.

In the case of `O=C(O)Cc1ccc2c(c1)OCc1ccccc1C2=O` [OXEPINAC], the 50% effect level in test [11] (ED50) was put at a dose of 3.7 mg/kg.

`Cc1cc(CC(=O)O)n(C)c1C(=O)c1ccc(Cl)cc1` [ZOMEPIRAC]: in test [6], the inhibition in vivo at 3 mg/kg was 82%. For the same compound, the inhibition in vivo at 30 mg/kg in test [7] stood at 91%. In addition, in [8], the inhibition in vivo at 1 mg/kg turned out to be 61%.
